# Source: PubChem (several laboratories)
# proKLK7 act = activates the human kallikrein-7 zymogen; 0.9% of 370,000 active; P49862; purified proKLK7, EDANS-DABCYL substrate fluorescence; 100% is mature enzyme control, 0% vehicle; activation, % at 7 µM;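 active = activation above the mean of all tested compounds plus 3 SD, computed per campaign excluding outliers beyond control limits, cut at about 13% in these data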
# Target sequence (P49862 whole entry, looked up): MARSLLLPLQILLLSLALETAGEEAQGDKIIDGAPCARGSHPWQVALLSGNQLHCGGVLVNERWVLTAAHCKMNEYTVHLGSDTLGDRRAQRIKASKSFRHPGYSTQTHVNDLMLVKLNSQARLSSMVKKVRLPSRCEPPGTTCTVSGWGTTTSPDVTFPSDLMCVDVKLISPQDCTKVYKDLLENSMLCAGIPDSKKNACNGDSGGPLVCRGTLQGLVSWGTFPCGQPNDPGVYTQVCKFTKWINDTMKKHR
# SKN-1 block = inhibitors of C. elegans SKN-1 | AID 624304 | inhibition, % at 21.8 µM | C. elegans VP596 Pgst-4::GFP/RFP ratio, acrylamide-induced, 24 h | 0.49% of 360,000 active;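 active = interference check ratio from 0.5 to 1.5 plus GFP to RFP signal ratio inhibition reaching or exceeding a fixed threshold, cut at about 30% in these data, passing the limit was not always enough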
# Tn7 DDE FP = DD(E)-Tn7 binding inhibition, primary FP screen | P02675 | FP displacement of FITC-Tn7 peptide from fibrin DD(E); 0% = median of compound wells per plate | inhibition, % at 8.3 µM | 0.13% of 370,000 active | AID 720508;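 active = inhibition above the mean of compounds falling within the control limits plus 3 SD of them, cut at about 14% in these data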;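 also: 0% = plate median of compound wells and 100% = 10 µM Aha-Tn7 peptide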
#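 Assay system: Human fibrin DD(E) protein | Medium: Tris buffer with calcium and detergent, pH 7.8 | Reagent: 0.1 µM fluorescent Tn7 | Compound dosing: Single point at 8.3 µM | Times: 10 min preincubation, 3 h with tracer, room temperature | Detection: Fluorescence polarization of the labelled Tn7 tracer | Controls: Aha-Tn7 high control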
# MT1-MMP act inh = blocks activation of human MT1-MMP. GFP/RFP ratio change, % at 20 µM. P50281. HT1080 RFP-PRO-GFP cells, GFP/RFP ratio fluorescence, overnight; percent of plate control window, DMSO zero. 0.061% of 360,000 active;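 active = GFP/RFP ratio change of at least 30% with cell ATP level not reduced by more than half and red fluorescence within 50% of control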
#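 Compound: 20 µM single dose, 1% DMSO / System: HT1080 RFP-PRO-GFP cells / Controls: DMSO and RFP-L50D-GFP cell wells / Read-out basis: GFP/RFP fluorescence ratio / Schedule: overnight compound exposure at 37 °C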
# DDE Tn6 FP inh = inhibitors of Tn6 peptide binding to human fibrin DD(E); Fibrin DD(E) TRITC-Tn6 fluorescence polarization displacement; P02675; AID 720509; 0.21% of 370,000 active; inhibition, % at 8.3 µM;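 active = inhibition above a per-campaign cutoff: mean of compounds within control limits plus 3 SD, cut at about 15% in these data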;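 also: 0% = median of all compound wells on the plate and 100% = blocking peptide control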
# Neddyl block = inhibitors of human cullin neddylation. P61081+Q13564. TR-FRET cullin neddylation, biochemical. calls only at 25 µM. 0.58% of 360,000 active; in the data active = inhibition above about 36%
# proKLK7 act conf = confirmation of human kallikrein-7 zymogen activators; purified proKLK7, EDANS-DABCYL substrate fluorescence; scaled: vehicle 0, mature enzyme 100; activation, % at 7 µM; shares compounds with proKLK7 act; 68% of 3,200 active; AID 686949;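 active = activation, as change over the incubation, above the mean of all tested compounds plus 3 SD, cut at about 13% in these data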
# EDANS interfere = counter-screen for kallikrein-7 activators: EDANS-DABCYL optical interference | shares compounds with proKLK7 act | EDANS-DABCYL substrate fluorescence interference, no enzyme, 4 h; solvent 0%, active enzyme control 100% | activation, % at 7 µM | 80% of 3,200 active | AID 686952;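 active = activation above the all-compound mean plus 3 SD, ignoring values outside control-based bounds, cut at about 4.8% in these data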;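 also: value is the 4 h activation minus the activation read at time zero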
# K7 EDANS ctr = optically interferes with EDANS-DABCYL fluorescence, kallikrein-7 activator counter-screen; shares compounds with proKLK7 act; AID 720493; 20% of 250 active; EDANS-DABCYL peptide fluorescence interference, no enzyme; EC50, µM;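 active = compounds that raise the fluorescence signal in this interference counterscreen, with EC50 at or below 10 µM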;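 also: intact quenched peptide substrate alone read at 355 nm excitation and 520 nm emission; signal is fluorescence gain from T0 to T4 after four hours at room temperature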
# Active calls of the source: *; i = inactive; / = not tested or not shown. An excerpt weighted towards active compounds, which were near 2.2% of everything screened.
SMILES,proKLK7 act,SKN-1 block,Tn7 DDE FP,MT1-MMP act inh,DDE Tn6 FP inh,Neddyl block,proKLK7 act conf,EDANS interfere,others
COc1ccc(/C=C/C(=O)NC2=NCCS2)cc1OC,15*,1,5,-1,8,/,48*,47*,
CCOc1ccc(C(=O)NCC2CCCO2)cc1OCC (stereo not drawn),-1,6,-3,0,1,i,/,/,
Cc1ccc(-c2cn3nc(C)c(C)nc3n2)cc1,55*,30,0,-12,-4,/,59*,56*,
CCOc1ccc2[nH]c(C(=O)N/N=C/c3ccc(OC)cc3)cc2c1,-26,13,10,21,-8,i,/,/,
c1nc(NCc2ccc3c(c2)OCO3)c2cc(-c3ccc4c(c3)OCCO4)ccc2n1,-3,9,6,2,0,i,/,/,
Nc1ccc(Cl)cc1C(=O)OCC(=O)NC1CCS(=O)(=O)C1 (stereo not drawn),14*,-7,8,3,2,/,23*,19*,K7 EDANS ctr=i
CCCCCCn1c(N2CCCC2)nc2c1c(=O)n(C)c(=O)n2C,1,-24,1,1,-3,i,/,/,
O=c1oc2c(CN3CCN(CCO)CC3)c(O)ccc2cc1-c1ccccn1,60*,-9,-3,-3,-8,i,70*,82*,
C=CCNc1sc(C(=O)c2ccc(C)cc2)c(N)c1C#N,186*,9,5,1,-2,i,22*,15*,K7 EDANS ctr=>70
COc1ccc2c(c1)c1ncn(CCCN3CCOCC3)c(=O)c1n2C,15*,18,6,13,7,/,11,20*,
c1cc(-c2ccc(N3CCOCC3)cc2)n2ccnc2c1,79*,17,3,0,-1,/,47*,59*,
CNC(=S)NNC(=O)c1cccc(N(C)C)c1,14*,-10,-3,4,5,i,13*,12*,
CC1CCCCC1NC(=O)c1cc2c(=O)n3ccccc3nc2n1C (stereo not drawn),41*,5,3,0,1,/,6,4,
CN1C(=O)C2C(c3ccc(N(C)C)cc3)NN(Cc3ccccc3)C2C1=O (stereo not drawn),15*,4,5,-2,-10,i,14*,13*,
CC(C)OC(=O)CC(=O)CSc1nc2c(c(-c3cccs3)c1C#N)CCC2,15*,14,3,-5,-7,i,11,12*,
COc1ccc(NC(C)=O)cc1NC(C)c1nc2sc(C)c(C)c2c(=O)[nH]1 (stereo not drawn),16*,-2,-7,-4,-9,i,9,9.3*,
COC(=O)c1ccc(CNC(=O)CCc2c[nH]c3ccccc23)cc1,0,4,4,-1,-1,i,/,/,
COc1ccc(OC)c(/C=C/C(=O)OCC(=O)N2CCCC2)c1,8,7,0,0,0,i,/,/,
CSc1ccc(/C=C/C(=O)OCC(=O)NC(C)C)cc1,22*,6,9,6,2,/,17*,18*,
CCCOc1ccc2c(CC)cc(=O)oc2c1C,0,27,1,2,4,/,/,/,
COc1cc2c(cc1OC)/C(=C/C#N)NC(C)(C)C2,19*,14,-4,9,5,/,12,14*,
Cc1coc(C)c1C(=O)Nc1ccc2ccccc2c1,1,7,9,1,-4,i,/,/,
COc1ccc(OC)c2c1CCC2=O,13*,-21,0,-9,7,/,19*,23*,
CS(=O)(=O)c1ccccc1-c1nc(-c2ccc(C(F)(F)F)cc2)no1,0,10,-2,4,1,i,/,/,
COC(=O)c1ccc(C2C(C#N)=C(C)NC3=C2C(=O)CC(C)(C)C3)cc1 (stereo not drawn),36*,15,5,4,9,/,43*,30*,K7 EDANS ctr=>70
SMILES,proKLK7 act,SKN-1 block,Tn7 DDE FP,MT1-MMP act inh,DDE Tn6 FP inh,Neddyl block,proKLK7 act conf,EDANS interfere,others
Cc1nc2sc(C(=O)c3ccccc3)c(N)c2c(C)c1C,50*,-7,3,2,-5,i,-18,0,
CC(=O)Nc1sc2c(c1-c1nc3ccccc3s1)CCN(C)C2,/,/,7,/,-2,/,/,/,
COc1cc(NC(=O)c2ccccc2)ccc1NC(=O)Cc1ccccc1,0,-17,2,4,-4,i,/,/,
CSc1ccc(/C=C/C(=O)OCC(=O)NC2CC2)cc1,21*,12,-1,1,3,/,23*,25*,
CC(C)=CCn1c2ccc(NC(=S)NC3CC3)cc2c(=O)n1C,18*,12,-4,0,-6,/,14*,14*,
COc1cc2c(cc1OC)C1C/C(=N\O)C(CC(C)C)CN1CC2 (stereo not drawn),-1,-7,-4,-1,-1,i,/,/,
CCN(CC)c1nc2ccccc2nc1C(C#N)C(=O)NCCCOC (stereo not drawn),14*,10,0,-2,-1,/,33*,37*,
CCn1c(/C=C/c2cc[n+](C)cc2)nc2ccccc21,57*,-11,7,-12,1,i,59*,62*,
Brc1ccccc1-n1nnc(-c2cccnc2)n1,0,32,-2,2,3,i,/,/,
CCN(CC)C(=O)c1ccc2c(c1)nnn2C,16*,6,-2,1,-4,i,0,0,
COc1ccc(-n2c3c(cc(C(=O)NNc4ccccc4)c2=O)C(=O)CC(C)(C)C3)cc1,1,1,-1,2,1,i,/,/,
Cc1ccc2nc(COC(=O)c3ccc(Cl)nc3)cc(=O)n2c1,1,10,-7,3,-5,i,/,/,
Cc1ccccc1-c1noc(-c2ccccc2C(=O)NCc2ccco2)n1,1,-5,-3,1,3,i,/,/,
